Active and inactive are the calls of the source. The calls are words filed in the database; no cut-off is given here.
What was measured:
Mus musculus [1] = assay: (§1) Antifibrotic activity against Pseudomonas aeruginosa-induced pulmonary fibrosis C57BL/6 mouse model assessed as reduction in inflammatory interstitial infiltrate at 80 mg/kg, os qd pretreated with compound for 1 hr followed by Pseudomonas aeruginosa instillation and measured after 7 days by H and E staining based histological analysis; format: functional, organism-based; details: time 7.0 day
Method in brief: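 Pseudomonas bead lung model, day 7, with oral 80 mg/kg daily treatment. Biopsies fixed in 10% formaldehyde in PBS at room temperature and stained with H&E. Five random fields per sample at ×100 scored for severity by a blinded observer.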

Mus musculus [2] = assay: as §1, with “decrease” for “reduction”, “lung inflammation” for “inflammatory interstitial infiltrate”, “immunohistochemistry” for “H and E staining based histological”; format: functional, organism-based; details: time 7.0 day
Mus musculus [3] = assay: Antifibrotic activity against BLM-induced lung injury C57BL/6 mouse model assessed as reduction in lung wet/dry ratio by measuring liquid accumulation at 80 mg/kg, po qd pretreated with compound for 1 hr followed by BLM treatment and measured on day 21; format: functional, organism-based; details: time 21.0 day
Method in brief: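 At day 21 after BLM aspiration (compound given orally daily from 1 h pre-BLM), lungs harvested free of extraneous tissue and weighed wet. Dried 72 h at 100°C and reweighed. Water content = wet minus dry weight.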

Mus musculus [4] = assay: as §1, with “effect on collagen deposition” for “reduction in inflammatory interstitial infiltrate”, “Masson trichrome” for “H and E”, “based” for “based histological”; format: functional, organism-based; details: time 7.0 day, tested as the 2H-labelled form
Mus musculus [5] = assay: Antifibrotic activity against BLM-induced lung injury C57BL/6 mouse model assessed as reduction in accumulation of immune cells bronchoalveolar lavage at 80 mg/kg, po qd pretreated with compound for 1 hr followed by BLM treatment and measured on day 21 by trypan blue staining based hemocytometer analysis; format: functional, organism-based
Method in brief: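 BLM model with aspiration, oral daily dosing in saline from 1 h pre-challenge, and day-21 endpoint. Lavage via tracheal cannula with 1 mL aliquots of ice-cold Ca/Mg-free phosphate medium, pH 7.4. Cells pelleted at 500×g, 5 min, 4 °C, then washed and resuspended. Counted by trypan blue exclusion on a hemocytometer.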

Mus musculus [6] = assay: Antifibrotic activity against Pseudomonas aeruginosa-induced pulmonary fibrosis C57BL/6 mouse model assessed as effect on poly(ADP-ribose) polymerase level at 80 mg/kg, os qd […] and measured after 7 days by immunohistochemistry analysis; format: functional, organism-based; details: time 7.0 day, tested as the 2H-labelled form
Method in brief: (§2)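 Mucoid P. aeruginosa NH57388A in agar beads, ~1×10^6 CFU per mouse, given trans-tracheally under isoflurane. Compound 80 mg/kg orally daily from 1 h post-instillation for 7 days, n=10. Lung sections 8 µm from formaldehyde-fixed paraffin blocks. Anti-nitrotyrosine or anti-PAR 1:500 overnight, avidin-biotin peroxidase detection. Densitometry of positive pixels; mean ± S.E.M.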

Mus musculus [7] = assay: Antifibrotic activity against BLM-induced lung injury C57BL/6 mouse model assessed as decrease in inflammatory interstitial infiltrate at 80 mg/kg, po qd pretreated with compound for 1 hr followed by BLM treatment and measured on day 21 by H and E staining based histological analysis; format: functional, organism-based; details: time 21.0 day
Method in brief: (§3)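 BLM model: pharyngeal aspiration 0.02U/50µl; oral daily dosing in saline from 1 h pre-BLM; day 21 sacrifice. Lungs fixed 48 h in 10% buffered formalin at room temperature, paraffin-embedded, 4 µm sections. Stains: H&E for infiltrate, Masson's trichrome or Picrosirius Red for stromal fibres.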

Mus musculus [8] = assay: Antifibrotic activity against BLM-induced lung injury C57BL/6 mouse model assessed as reduction in collagen thickness at 80 mg/kg, po qd pretreated with compound for 1 hr followed by BLM treatment and measured on day 21 by picrosirius red staining method; format: functional, organism-based; details: time 21.0 day; method in brief: as §3
Mus musculus [9] = assay: Antifibrotic activity against Pseudomonas aeruginosa-induced pulmonary fibrosis C57BL/6 mouse model assessed as reduction in MPO level at 80 mg/kg, os qd […] and measured after 7 days by spectrophotometric analysis; format: functional, organism-based; details: time 7.0 day, tested as the 2H-labelled form
Method in brief: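 Pseudomonas bead model, 80 mg/kg oral daily for 7 days from 1 h post-instillation. Lungs homogenized in 0.5% HTAB/10 mM potassium phosphate pH 7 and spun 20,000×g, 30 min, 4 °C. Supernatant reacted with 0.1 mM H2O2 and 1.6 mM tetramethylbenzidine, A650 read. Unit = 1 µmol H2O2 degraded/min at 37 °C; per g wet tissue.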

Mus musculus [10] = assay: Antifibrotic activity against Pseudomonas aeruginosa-induced pulmonary fibrosis C57BL/6 mouse model assessed as effect on nitrotyrosine expression at 80 mg/kg, os qd […] and measured after 7 days by immunohistochemistry analysis; format: functional, organism-based; details: time 7.0 day, tested as the 2H-labelled form; method in brief: as §2
Mus musculus [11] = assay: Antifibrotic activity against BLM-induced lung injury C57BL/6 mouse model assessed as reduction in collagen thickness at 80 mg/kg, po qd pretreated with compound for 1 hr followed by BLM treatment and measured on day 21 by Masson trichrome staining based analysis; format: functional, organism-based; details: time 21.0 day; method in brief: as §3
Mus musculus [12] = assay: Antifibrotic activity against BLM-induced lung injury C57BL/6 mouse model assessed as decrease in MPO level at 80 mg/kg, po qd pretreated with compound for 1 hr followed by BLM treatment and measured on day 21 by colorimetric assay; format: functional, organism-based; details: time 21.0 day
Method in brief: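 BLM 0.02U/50µl given by pharyngeal aspiration under isoflurane. Compound in 0.9% NaCl, or saline vehicle, by gavage 1 h before BLM, then daily. Mice killed day 21. Lung MPO measured with a colorimetric kit per the manufacturer. Unit = enzyme degrading 1 μM peroxide/min at 37°C, expressed as U/mg wet tissue.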

Mus musculus [13] = assay: as §1, with “accumulation of immune cells bronchoalveolar lavage” for “inflammatory interstitial infiltrate”, “trypan blue” for “H and E”, “hemocytometer” for “histological”; format: functional, organism-based; details: time 7.0 day
Method in brief: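 Day 7 after trans-tracheal Pseudomonas bead instillation, with oral 80 mg/kg daily dosing. Trachea cannulated, lungs washed once with 0.5 mL Dulbecco's PBS. Fluid spun, then total pelleted cells counted with trypan blue on a hemocytometer.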

Mus musculus [14] = assay: Inhibition of Pseudomonas aeruginosa-induced apoptosis in C57BL/6 mouse at 80 mg/kg, os qd pretreated with compound for 1 hr followed by Pseudomonas aeruginosa instillation and measured after 7 days by TUNEL assay; format: functional, organism-based; details: time 7.0 day, tested as the 2H-labelled form
Method in brief: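 Lung sections from the day-7 Pseudomonas model (oral 80 mg/kg daily) treated with 15 µg/ml proteinase K for 15 min at RT, then 3% H2O2 for 5 min. TdT with biotinylated dUTP applied, 37 °C 90 min. HRP-conjugated antibody 30 min, then DAB. TUNEL-positive cells quantified.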

[15] = Drug metabolism in mouse plasma assessed as 7-theophylline acetic acid formation by measuring fold increase measured at 30 mins; format: ADME, cell-free; details: 0.5 h
Method in brief: (§4)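 Plasma from mice dosed 20 mg/Kg i.v. or 80 mg/Kg by oral gavage, sampled sublingually under isoflurane pre-dose to 24 h (n=3), K3EDTA. Caffeine internal standard, trichloroacetic acid precipitation. Kinetex C18 UHPLC-MS, positive full-scan/PRM. Metabolites quantified against calibration curves.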

[16] = Drug metabolism in mouse plasma assessed as Etophylline formation measured upto 4 hrs; format: ADME, cell-free; method in brief: as §4
[17] = Drug metabolism in mouse plasma assessed as Theophylline formation measured upto 4 hrs; format: ADME, cell-free; method in brief: as §4
[18] = Drug metabolism in mouse plasma assessed as 7-((1,3-dioxol-2-yl)methyl)-1,3-dimethyl-1H-purine-2,6(3H,7H)-dione formation measured upto 6 hrs; format: ADME, cell-free
[19] = Drug metabolism in mouse plasma assessed as dm-doxophylline formation measured upto 4 hrs; format: ADME, cell-free; method in brief: as §4

In the case of `Cn1c(=O)c2c(ncn2CC2OCCO2)n(C)c1=O`, the Activity (Mus musculus [1]) was “Active”, the Activity (Mus musculus [1]; tested as the 2H-labelled form) was “Active” and the Activity (Mus musculus [2]) was “Active”. The Activity (Mus musculus [2]; tested as the 2H-labelled form) was “Active”, the Activity (Mus musculus [3]) was “Active” and the Activity (Mus musculus [3]; tested as the 2H-labelled form) was “Active”. For the same compound, the Activity (Mus musculus [4]) was “Active”, the Activity (Mus musculus [5]) was “Active” and the Activity (Mus musculus [5]; tested as the 2H-labelled form) was “Active”. The Activity (Mus musculus [6]) was “Active”, the Activity (Mus musculus [7]) was “Active” and the Activity (Mus musculus [7]; tested as the 2H-labelled form) was “Active”. For the same compound, the Activity (Mus musculus [8]) was “Active”, the Activity (Mus musculus [8]; tested as the 2H-labelled form) was “Active” and the Activity (Mus musculus [9]) was “Active”. For the same compound, the Activity (Mus musculus [10]) was “Active”, the Activity (Mus musculus [11]) was “Active” and the Activity (Mus musculus [11]; tested as the 2H-labelled form) was “Active”. The Activity (Mus musculus [12]) was “Active”, the Activity (Mus musculus [12]; tested as the 2H-labelled form) was “Active” and the Activity (Mus musculus [13]) was “Active”. The Activity (Mus musculus [13]; tested as the 2H-labelled form) was “Active” and the inhibition (Mus musculus [14]) was “Active”.

In the case of `[2H]C1([2H])OC(Cn2cnc3c2c(=O)n(C)c(=O)n3C)OC1([2H])[2H]`, the “fold change (FC)” value [15] was 3, the Drug metabolism [16] was “Metabolite_Notdetected” and the Drug metabolism [17] was “Metabolite_Detected”. The Drug metabolism [18] was “Metabolite_Notdetected” and the Drug metabolism [19] was “Metabolite_Detected”.
